# Laboratory results taken from ChEMBL document CHEMBL1126018, “Syntheses and 5-HT2 antagonist activity of bicyclic 1,2,4-triazol-3(2H)-one and 1,3,5-triazine-2,4(3H)-dione derivatives” (J Med Chem, 1992).
# Columns and labels:
# [1] = test system: Mus musculus; experiment: The inhibition of compound was measured for 8 min in head twitches of mice induced by 5-HTP(100 mg/kg, ip) at the dose of 0.3 mg/kg; assay type: functional
# In short: (§1)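 Mice received drug orally 1 h before 5-HTP (100 mg/kg ip). Head twitches were counted for 5 or 8 min, starting 30 min after 5-HTP. Results are % inhibition versus controls (n = 6), with n = 4 per treated dose.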
# [2] = test system: Mus musculus; experiment: The inhibition of compound was measured for 5 min in head twitches of mice induced by 5-HTP(100 mg/kg, ip) at the dose of 10 mg/kg; assay type: functional; in short: as §1
# [3] = test system: Mus musculus; experiment: The inhibition of compound was measured for 8 min in head twitches of mice induced by 5-HTP(100 mg/kg, ip) at the dose of 0.1 mg/kg; assay type: functional; in short: as §1
# [4] = test system: Mus musculus; experiment: The inhibition of compound was measured for 8 min in head twitches of mice induced by 5-HTP(100 mg/kg, ip) at the dose of 1 mg/kg; assay type: functional; in short: as §1
# [5] = biological target: T1, Serotonin 2 (5-HT2) receptor (Rattus norvegicus) (UniProt P30994+P08909+P14842); experiment: In vivo inhibitory activity of 10 mg/kg compound in rats against elevation of BP caused by 5-HT (300 ug/kg, iv) through 5-hydroxytryptamine 2 receptor 3h after oral administration; assay type: functional, organism-based; set-up: dose 10 mg/kg
# T1 sequence (P08909 whole entry, looked up): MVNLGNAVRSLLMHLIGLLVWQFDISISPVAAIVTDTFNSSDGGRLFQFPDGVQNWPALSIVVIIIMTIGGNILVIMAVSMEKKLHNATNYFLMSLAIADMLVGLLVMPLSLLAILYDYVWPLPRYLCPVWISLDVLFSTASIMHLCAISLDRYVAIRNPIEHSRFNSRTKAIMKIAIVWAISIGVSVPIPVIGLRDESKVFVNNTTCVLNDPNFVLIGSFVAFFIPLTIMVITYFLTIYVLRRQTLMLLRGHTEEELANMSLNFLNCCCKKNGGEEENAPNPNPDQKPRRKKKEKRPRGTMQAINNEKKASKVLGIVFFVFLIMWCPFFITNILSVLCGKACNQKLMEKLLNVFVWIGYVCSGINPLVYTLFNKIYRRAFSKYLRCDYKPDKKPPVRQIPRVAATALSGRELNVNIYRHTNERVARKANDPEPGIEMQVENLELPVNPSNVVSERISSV
# T1 sequence (P14842 whole entry, looked up): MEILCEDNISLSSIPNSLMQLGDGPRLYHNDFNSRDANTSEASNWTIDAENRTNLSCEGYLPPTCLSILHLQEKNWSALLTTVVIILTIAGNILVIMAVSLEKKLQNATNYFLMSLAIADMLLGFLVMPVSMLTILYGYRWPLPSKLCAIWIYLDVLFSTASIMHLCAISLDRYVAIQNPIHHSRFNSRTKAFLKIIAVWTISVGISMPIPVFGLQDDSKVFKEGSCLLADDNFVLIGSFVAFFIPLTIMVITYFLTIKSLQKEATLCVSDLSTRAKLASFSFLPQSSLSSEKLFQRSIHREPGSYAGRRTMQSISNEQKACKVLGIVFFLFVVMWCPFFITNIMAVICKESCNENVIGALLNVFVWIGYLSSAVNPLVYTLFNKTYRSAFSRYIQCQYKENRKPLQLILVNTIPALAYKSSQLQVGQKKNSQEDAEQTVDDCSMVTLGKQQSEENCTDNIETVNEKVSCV
# T1 sequence (P30994 whole entry, looked up): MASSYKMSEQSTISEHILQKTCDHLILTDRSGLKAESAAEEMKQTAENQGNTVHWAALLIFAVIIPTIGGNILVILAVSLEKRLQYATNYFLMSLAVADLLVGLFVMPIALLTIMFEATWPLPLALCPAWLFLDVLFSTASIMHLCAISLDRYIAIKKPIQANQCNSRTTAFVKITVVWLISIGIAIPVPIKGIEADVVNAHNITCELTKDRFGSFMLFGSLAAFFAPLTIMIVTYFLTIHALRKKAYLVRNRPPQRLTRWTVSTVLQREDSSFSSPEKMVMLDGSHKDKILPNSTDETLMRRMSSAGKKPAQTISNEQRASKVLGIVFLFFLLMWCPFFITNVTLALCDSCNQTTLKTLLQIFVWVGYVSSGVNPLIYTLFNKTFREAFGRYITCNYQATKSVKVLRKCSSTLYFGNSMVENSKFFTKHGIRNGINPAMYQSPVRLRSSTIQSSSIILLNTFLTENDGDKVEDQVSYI
# In short: (§2)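 Male SD rats anesthetized with urethane (1 g/kg ip) plus alpha-chloralose (80 mg/kg ip). Carotid arterial catheter to a pressure transducer, venous catheter for injection. After oral drug or vehicle, 5-HT 300 μg/kg iv. The pressor phase following the brief hypotensive phase was measured and expressed as % inhibition, mean ± SEM.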
# [6] = biological target: T2, Adrenergic receptor alpha-1 (Rattus norvegicus, UniProt P15823+P23944+P43140); experiment: In vitro antagonistic activity tested against the contraction induced by phenylephrine through Alpha-1 adrenergic receptor in rat thoracic aortic strips; assay type: functional
# T2 sequence (P15823 whole entry): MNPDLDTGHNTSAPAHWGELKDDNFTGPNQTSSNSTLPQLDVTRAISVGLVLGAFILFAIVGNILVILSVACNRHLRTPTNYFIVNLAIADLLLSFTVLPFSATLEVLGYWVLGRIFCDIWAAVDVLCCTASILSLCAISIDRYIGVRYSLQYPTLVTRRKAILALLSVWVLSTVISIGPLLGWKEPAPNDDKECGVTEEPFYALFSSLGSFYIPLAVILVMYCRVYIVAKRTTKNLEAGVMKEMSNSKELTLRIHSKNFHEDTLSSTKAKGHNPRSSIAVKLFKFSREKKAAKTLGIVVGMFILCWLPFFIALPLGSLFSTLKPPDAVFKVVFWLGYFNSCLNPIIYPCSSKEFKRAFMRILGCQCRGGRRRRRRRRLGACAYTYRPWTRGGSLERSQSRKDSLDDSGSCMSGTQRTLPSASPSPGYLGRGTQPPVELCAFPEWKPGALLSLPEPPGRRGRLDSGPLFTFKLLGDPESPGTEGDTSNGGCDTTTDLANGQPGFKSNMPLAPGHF
# T2 sequence (P23944 whole entry): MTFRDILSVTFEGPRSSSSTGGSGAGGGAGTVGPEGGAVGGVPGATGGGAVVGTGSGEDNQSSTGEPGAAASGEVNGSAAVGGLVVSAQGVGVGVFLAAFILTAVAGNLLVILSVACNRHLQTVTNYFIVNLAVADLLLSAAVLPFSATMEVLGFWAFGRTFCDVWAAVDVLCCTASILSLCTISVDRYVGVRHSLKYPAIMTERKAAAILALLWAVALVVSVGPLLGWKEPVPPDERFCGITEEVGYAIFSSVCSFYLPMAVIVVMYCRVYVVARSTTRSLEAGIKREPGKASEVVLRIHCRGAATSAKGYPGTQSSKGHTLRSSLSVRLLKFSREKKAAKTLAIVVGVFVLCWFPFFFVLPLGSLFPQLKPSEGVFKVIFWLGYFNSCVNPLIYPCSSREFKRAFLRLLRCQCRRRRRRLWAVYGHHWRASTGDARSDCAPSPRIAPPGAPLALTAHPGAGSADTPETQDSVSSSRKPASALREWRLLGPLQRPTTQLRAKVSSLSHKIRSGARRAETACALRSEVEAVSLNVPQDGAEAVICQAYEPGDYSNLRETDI
# T2 sequence (P43140 whole entry): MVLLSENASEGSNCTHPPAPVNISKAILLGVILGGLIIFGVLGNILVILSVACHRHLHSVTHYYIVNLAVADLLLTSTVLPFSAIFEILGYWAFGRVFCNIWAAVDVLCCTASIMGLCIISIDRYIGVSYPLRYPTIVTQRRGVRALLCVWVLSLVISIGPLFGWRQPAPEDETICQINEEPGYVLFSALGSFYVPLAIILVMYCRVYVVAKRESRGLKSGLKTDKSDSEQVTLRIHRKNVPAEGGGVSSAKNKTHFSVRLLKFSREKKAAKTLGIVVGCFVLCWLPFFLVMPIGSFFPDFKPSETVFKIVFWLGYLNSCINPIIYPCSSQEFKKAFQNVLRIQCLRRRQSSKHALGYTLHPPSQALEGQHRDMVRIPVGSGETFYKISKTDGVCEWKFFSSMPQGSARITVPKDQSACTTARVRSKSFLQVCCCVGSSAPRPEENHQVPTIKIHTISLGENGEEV
# In short: (§3)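 Rat thoracic aortic strips, isometric tension; equilibrated 120 min, primed with 60 mM KCl. Cumulative phenylephrine (0.01-10 μM) curve, wash, 1 h later second cumulative curve with test drug present. pA2 from the concentration-response curves where blockade is competitive (otherwise noncompetitive); single determination.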
# [7] = biological target: T1, Serotonin 2 (5-HT2) receptor (Rattus norvegicus); experiment: In vivo inhibitory activity of 3 mg/kg compound in rats against elevation of BP caused by 5-HT (300 ug/kg, iv) through 5-hydroxytryptamine 2 receptor 1 hr after oral administration; assay type: functional, organism-based; set-up: dose 3 mg/kg; in short: as §2
# [8] = biological target: T3, Adrenergic receptor alpha-1 (Rattus norvegicus) (UniProt P15823+P23944+P43140); experiment: In vivo inhibitory activity in rats against elevation of blood pressure caused by phenylephrine (30 ug/kg, iv) through Alpha-1 adrenergic receptor, after 1 hr oral administration at dose of 10 mg/kg; assay type: functional, organism-based; set-up: dose 10 mg/kg
# In short: (§4)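 Male SD rats under urethane (1 g/kg ip) and alpha-chloralose (80 mg/kg ip). Blood pressure recorded via carotid catheter and transducer, iv dosing via venous catheter. After oral drug or vehicle, phenylephrine 30 μg/kg iv. The pressor rise was expressed as % inhibition, mean ± SEM.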
# [9] = biological target: T1, Serotonin 2 (5-HT2) receptor (Rattus norvegicus); experiment: In vivo inhibitory activity of 3 mg/kg compound in rats against elevation of BP caused by 5-HT (300 ug/kg, iv) through 5-hydroxytryptamine 2 receptor 3h after oral administration; assay type: functional, organism-based; set-up: dose 3 mg/kg; in short: as §2
# [10] = biological target: T3, Adrenergic receptor alpha-1 (Rattus norvegicus); experiment: In vivo inhibitory activity in rats against elevation of blood pressure caused by phenylephrine (30 ug/kg, iv) through alpha-1 receptor after 1 hr of oral administration at the dose of 10 mg/kg; assay type: functional, organism-based; set-up: dose 10 mg/kg; in short: as §4
# [11] = test system: Mus musculus; experiment: The inhibition of compound was measured for 5 min in head twitches of mice induced by 5-HTP(100 mg/kg, ip) at the dose of 3 mg/kg; assay type: functional; in short: as §1
# [12] = biological target: T1, Serotonin 2 (5-HT2) receptor (Rattus norvegicus); experiment: In vivo inhibitory activity of 10 mg/kg compound in rats against elevation of BP caused by 5-HT (300 ug/kg, iv) through 5-hydroxytryptamine 2 receptor 1 hr after oral administration; assay type: functional, organism-based; set-up: dose 10 mg/kg; in short: as §2
# [13] = biological target: T4, Serotonin 2 (5-HT2) receptor (Rattus norvegicus, UniProt P30994+P08909+P14842); experiment: In vitro antagonistic activity against the contraction induced by 5-HT through 5-HT2 receptor in rat thoracic aortic strips; assay type: functional
# In short: as §3, with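 “5-HT (0.1-100” for “phenylephrine (0.01-10”, “cumulative 5-HT” for “cumulative”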
# [14] = biological target: T2, Adrenergic receptor alpha-1; experiment: In vitro antagonistic activity against the contraction induced by phenylephrine through alpha-1 receptor in rat thoracic aortic strips; assay type: functional; in short: as §3
# [15] = biological target: T4, Serotonin 2 (5-HT2) receptor; experiment: In vitro antagonistic activity tested against the contraction induced by 5-HT through 5-hydroxytryptamine 2 receptor in rat thoracic aortic strips; assay type: functional
# [16] = biological target: T3, Adrenergic receptor alpha-1 (Rattus norvegicus); experiment: In vitro antagonistic activity against the contraction induced by phenylephrine through Alpha-1 adrenergic receptor in rat thoracic aortic strips; NC = non-competitive inhibition; assay type: functional; in short: as §3
# [17] = biological target: T1, Serotonin 2 (5-HT2) receptor (Rattus norvegicus); experiment: In vitro antagonistic activity against the contraction induced by 5-HT through 5-hydroxytryptamine 2 receptor in rat thoracic aortic strips; NC=non competitive antagonism; assay type: functional; conditions: filed as antagonist
# In short: as §3, with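 “5-HT (0.1-100” for “phenylephrine (0.01-10”, “cumulative 5-HT” for “cumulative”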
# [18] = biological target: T1, Serotonin 2 (5-HT2) receptor (Rattus norvegicus); experiment: In vitro antagonistic activity against the contraction induced by 5-HT through 5-hydroxytryptamine 2 receptor in rat thoracic aortic strips; assay type: functional; conditions: concentration not given here
# In short: as §3, with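 “5-HT (0.1-100” for “phenylephrine (0.01-10”, “cumulative 5-HT” for “cumulative”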
Structure (SMILES),inhibition [5] [%],pA2 [6],inhibition [7] [%],inhibition [9] [%],inhibition [12] [%],pA2 [13],pA2 [14],pA2 [15],pA2 [16],pA2 [17],inhibition [18] [%],inhibition in vivo at 0.3 mg/kg [1] [%],inhibition in vivo at 10 mg/kg [2] [%],inhibition in vivo at 0.1 mg/kg [3] [%],inhibition in vivo at 1 mg/kg [4] [%],inhibition [8] [%],inhibition [10] [%],inhibition in vivo at 3 mg/kg [11] [%]
O=C(c1ccc(F)cc1)C1CCN(CCn2c(=O)[nH]c3ccccc3c2=O)CC1 [KETANSERIN],100,7.8,96,84,–,–,–,–,–,–,–,88,100,49,93,91,91,92
O=C(c1ccc(F)cc1)C1CCN(CCCn2nc3n(c2=O)CCCCC3)CC1,–,–,–,–,–,–,–,–,Non-competitive inhibition,Non-competitive antagonist,–,–,–,–,–,–,–,–
O=C(c1ccc(F)cc1)C1CCN(CCn2c(=O)nc3n(c2=O)CCCC3)CC1,90,6.9,93,83,–,–,–,8.1,–,–,93,59,80,49,81,33,33,67

# More lines, main results first:
inhibition [5] [%],pA2 [6],inhibition [7] [%],inhibition [9] [%],inhibition [12] [%],pA2 [13],pA2 [14],pA2 [15],pA2 [16],pA2 [17],inhibition [18] [%],Structure (SMILES),inhibition in vivo at 0.3 mg/kg [1] [%],inhibition in vivo at 10 mg/kg [2] [%],inhibition in vivo at 0.1 mg/kg [3] [%],inhibition in vivo at 1 mg/kg [4] [%],inhibition [8] [%],inhibition [10] [%],inhibition in vivo at 3 mg/kg [11] [%]
–,6.6,–,–,58,7,–,–,–,–,–,O=c1n(CCN2CCC(=C(c3ccc(F)cc3)c3ccc(F)cc3)CC2)nc2ccccn12,–,–,–,–,6,–,–
–,–,–,–,74,–,6.9,7.1,–,–,–,O=c1n(CCN2CCC(=C(c3ccc(F)cc3)c3ccc(F)cc3)CC2)nc2n1CCC2,–,–,–,–,–,6,–
–,–,–,–,41,–,7.2,6.8,–,–,–,COc1ccc(C(=C2CCN(CCn3nc4n(c3=O)CCCC4)CC2)c2ccc(OC)cc2)cc1,–,–,–,–,–,4,–
